LMPTP block: blocks human LMPTP phosphatase | recombinant LMPTP-A, OMFP fluorogenic substrate, fluorescence intensity | inhibition, % at 20 µM | hit rate 0.22% among 360,000 | AID 651560;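 active = compounds that cut the enzyme signal by at least half of the control window in the single-dose screen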
Target sequence (P24666 whole entry, looked up): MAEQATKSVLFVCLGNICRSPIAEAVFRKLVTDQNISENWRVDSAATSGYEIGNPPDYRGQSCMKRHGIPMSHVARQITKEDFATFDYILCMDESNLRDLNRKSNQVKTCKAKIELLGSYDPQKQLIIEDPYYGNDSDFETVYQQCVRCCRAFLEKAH
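material = LMPTP-A | quantity = 0.625 nM enzyme | reagent = OMFP substrate, 400 µM final | buffer or medium = Bis-Tris pH 6.0, DTT, detergent | detection = endpoint fluorescence intensity from OMFP dephosphorylation | dosing = single 20 µM dose | read-out basis = % inhibition relative to no-enzyme and uninhibited control wells | control set = no-enzyme and uninhibited controls | timing = 50 min at room temperature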
STEP inh: inhibitors of human striatal-enriched phosphatase STEP. P54829. recombinant STEP, OMFP fluorogenic substrate, fluorescence. inhibition, % at 20 µM. hit rate 0.25% among 360,000;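 active = inhibition at 20 µM, scaled per plate between control wells, above about 37%, limit read from the data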
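medium = Bis-Tris buffer pH 6.0, 2.5 mM DTT, 0.005% Tween 20 | test system = STEP (striatal-enriched tyrosine phosphatase) enzyme, cell-free | measure = normalized % inhibition | compound dosing = 20 µM, 1% DMSO | also added = 25 µM OMFP | schedule = reaction 20 min, ambient temperature | measured by = fluorescence read at 480 nm ex / 540 nm em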
NadD block: inhibitors of Staphylococcus aureus NadD | purified NadD enzyme, colorimetric absorbance read-out | inhibition, % at 20 µM | hit rate 0.78% among 360,000 | AID 602399; in the data active = inhibition above about 26%
Scp1 inh: Scp-1 (human) phosphatase inhibition | Q9GZU7 | Recombinant Scp1, phosphopeptide, malachite green phosphate absorbance | inhibition, % at 20 µM | hit rate 0.88% among 340,000 | AID 493091;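 active = inhibition above about 50% at 20 µM, limit read from the data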
Target sequence (Q9GZU7 76-261 limits assumed): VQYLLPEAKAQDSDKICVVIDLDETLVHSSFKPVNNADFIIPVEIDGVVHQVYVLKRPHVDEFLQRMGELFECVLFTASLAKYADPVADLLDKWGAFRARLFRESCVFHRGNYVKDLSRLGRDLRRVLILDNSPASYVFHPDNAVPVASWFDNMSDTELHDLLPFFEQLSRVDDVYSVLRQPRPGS
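Test system: SCP-1 phosphatase catalytic domain, residues 76-261; measured by: colorimetric phosphate reagent with accelerator and stabiliser, absorbance at 630 nm; timing: enzyme reaction 45 min at room temperature, colour 5 min, stabilisation 30 min; also added: Phosphorylated 17-residue peptide substrate; compound dosing: one concentration, 20 µM, with 1.0% DMSO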
rCAG RNA binder: binds r(CAG) RNA repeats; r(CAG) RNA repeat, TO-PRO-1 dye displacement fluorescence; inhibition, % at 3 µM; hit rate 1.3% among 370,000;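 active = inhibition above the plate cutoff, the mean of all test compounds on that plate plus 3 SD, cut at about 35% in these data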;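 also: higher means more dye released from RNA so lower well fluorescence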
Numbers stand for hits; . = inactive; / = not tested or not shown. An excerpt weighted towards active compounds, which were near 2.6% of everything screened.

SMILES	LMPTP block	STEP inh	NadD block	Scp1 inh	rCAG RNA binder
COc1ccc(-c2nnc(Nc3nc4c(OC)cccc4s3)o2)c(OC)c1	.	.	.	.	51
COC(=O)CC1C(=O)NCCN1C(=S)NC(=O)CCc1ccccc1 (stereo not drawn)	.	.	.	.	.
O=C(Nc1ccc(F)cc1F)c1noc2c1CCC2	.	.	.	78.6	/
NC1=C(c2ccc([N+](=O)[O-])cc2)C(=O)CO1	.	.	.	.	.
CNC(=S)N/N=C/c1c(C)nn(-c2ccccc2)c1Cl	.	.	.	.	.
CCN(CC)CCCN=C1N[C@@H](c2cccc(F)c2)C(C(=O)OC)=C(C)N1Cc1ccccc1	.	.	.	102.6	.
COc1ccc(/C=N\NC(=S)SCN2C(=O)C3CCC(C)(C2=O)C3(C)C)cc1 (stereo not drawn)	.	.	.	.	.
CCC(C)Nc1nc(-c2ccc3c(c2)NC(=O)CO3)cs1 (stereo not drawn)	48.3	.	.	.	.
COc1cccc(NC(=O)CSc2nnc(-c3ccco3)c(-c3ccco3)n2)c1	.	.	.	66	61
CCN(C(=O)C1CCCN1S(=O)(=O)c1cccnc1)c1ccccc1 (stereo not drawn)	/	/	/	/	.
CCCCC1CCC(C(=O)Nc2ccc(S(=O)(=O)Nc3nccs3)cc2)CC1 (stereo not drawn)	.	.	33.0	.	/
CC(=O)Nc1ccc(C(=O)N/N=C/c2cc(Br)cc(Br)c2O)cc1	.	.	.	.	.
O=C(N=Nc1c(O)[nH]c2ccc(Br)cc12)c1cc(-c2cccc3ccccc23)n[nH]1	.	.	39	.	.
O=C(N=Nc1c(O)[nH]c2ccc(Br)cc12)c1cc(-c2cccs2)nc2ccccc12	.	.	44	.	.
O=c1oc2c(O)c(O)cc3c(=O)oc4c(O)c(O)cc1c4c23	86	99	.	96	/
O=c1[nH]c(/C=C/c2ccc([N+](=O)[O-])cc2)c([N+](=O)[O-])c(=O)[nH]1	.	.	.	.	.
CSc1c(N(C)C)c(=O)c1=S	/	/	/	/	.
Cc1ccc(S(=O)(=O)n2ccc3c(OCCOCCSCC(NC(=O)OC(C)(C)C)C(=O)O)cccc32)cc1 (stereo not drawn)	.	.	.	.	48
O=C(CSc1nnc(-c2cccs2)n1-c1ccccc1)Nc1ccccc1	.	.	.	.	.
O=C(CN1CCC(NC(=O)c2ccc(F)cc2)CC1)NCc1ccccc1F	.	.	.	.	.
O=C(Nc1cccc(-c2csc(Nc3ccc(Cl)cc3)n2)c1)c1ccccc1	.	.	.	.	.
CC(=O)OC12CCCN(C1)/C(=C/c1ccccc1)C2 (stereo not drawn)	/	/	/	/	.
Cc1cc(/C=C2/SC(=S)N(c3cccc(C(F)(F)F)c3)C2=O)c(C)n1-c1cccnc1	.	.	44.2	.	/
Cc1nn2c(CN(C(=O)CN3CCOCC3)c3ccccc3)nnc2c2ccccc12	.	.	.	.	.
CC(NC(=O)CSc1nc2sc3c(c2c(=O)n1-c1ccccc1)CCCC3)c1ccccc1 (stereo not drawn)	.	.	32.8	.	.
SMILES	LMPTP block	STEP inh	NadD block	Scp1 inh	rCAG RNA binder
CC(C)N(C(=O)CSc1nnc(-c2cc3ccccc3cc2O)n1Cc1ccco1)C(C)C	.	.	.	.	.
CCOc1ccc(OCC)c(NC(=O)CSCCc2ccccn2)c1	.	.	.	.	.
Cc1cc(-c2nn3c(-c4ccccc4)nnc3s2)c2ccccc2n1	.	.	.	.	.
Cc1ccc(C(=O)CSc2nnc(-c3ccccn3)n2-c2ccccc2)cc1	/	/	/	/	.
O=C(N/N=C\c1ccccc1OCc1ccccc1)c1ccco1	.	.	.	.	.
COc1cccc(/C=C2/SC(=S)N(CC(=O)Nc3nnc(C)s3)C2=O)c1	.	.	39	.	.
COc1ccc(-c2nn(-c3ccccc3)cc2/C=N/NC(=O)c2ccc(Br)o2)cc1	.	.	.	.	.
O=C(CSc1ccccc1)NC1CCCCN(Cc2ccc(Cl)cc2)C1=O (stereo not drawn)	/	/	/	/	.
COc1cc(NC(=O)c2ccccc2)c(C)cc1NC(=O)CSc1nnc(-c2ccco2)n1Cc1ccco1	/	/	/	/	.
COc1cccc(/C=C2/SC(=S)N(CC(=O)NNC(=O)c3ccccc3OC)C2=O)c1	.	.	39	.	.
Cc1nc(N)nc(N)c1/C=C/C(C)(C)c1ccc(Cl)cc1	80.8	.	.	.	.
COc1ccc(NC(=O)CSc2nnc(-c3ccccc3)n2Cc2ccco2)cc1OC	.	.	.	.	.
COCCN1C(=NCCCOC(C)C)N[C@@H](c2ccccc2)C(C(=O)OC)=C1C	.	.	.	54.6	.
CCCC[C@H]1C2CC(OC(=O)Nc3cccc(C(F)(F)F)c3)C(C2)[C@H]2CCCCN21 (stereo partly drawn)	/	/	/	/	.
COC(=O)C1CN(Cc2cn(Cc3ccccc3)nn2)CCS(=O)(=O)N1Cc1ccc(C)cc1 (stereo not drawn)	/	/	/	/	.
COc1ccc(CCn2c(C3CCCCC3)nc3c(c(=O)c4ccccc4n3C)c2=O)cc1	103.7	97.6	.	.	.
O=C(Nc1cccc(-c2csc(Nc3ccc(Cl)cc3)n2)c1)c1cccc(C(F)(F)F)c1	.	.	.	.	40
Cc1ccc(S(=O)(=O)/N=C2/NC(=O)/C(=C\c3cc(Br)cc(Br)c3O)S2)cc1	.	.	41	.	/
Fc1ccccc1-c1nc(NCCCN2CCOCC2)c2ccccc2n1	51	.	.	.	.
CC1(C)CCCN(C(=O)c2coc(=O)c(Br)c2)C1	54	97	.	96	.
C[C@@H]1/C=C/CC(=O)N[C@H](c2ccccc2)[C@H](C)/C=C/CC(=O)N[C@@H]1c1ccccc1	/	/	/	/	.
CC(C)OCCCNc1nc(-c2ccccc2)nc2ccccc12	56	.	.	.	.
COc1ccccc1CNC(=O)N1CCC(c2nc3ccc(Cl)cc3[nH]2)CC1	/	/	/	/	.
CCc1ccc(S(=O)(=O)/N=C2\C=C(Nc3ccc(O)cc3)C(=O)c3ccccc32)cc1	.	.	.	.	/
CC(C)c1nc(N(C)S(C)(=O)=O)nc(-c2ccc(F)cc2)c1/C=C/[C@H](O)C[C@@H](O)CC(=O)O	/	/	/	/	.
SMILES	LMPTP block	STEP inh	NadD block	Scp1 inh	rCAG RNA binder
O=C(Cn1cnc2sc(-c3ccccc3)cc2c1=O)NCc1ccco1	.	.	.	71	.
O=C(Cc1cccs1)OCC(=O)c1ccco1	.	.	.	70	.
C=CCn1c2ccccc2c(=O)c2cc(C#Cc3cc(OC)cc(OC)c3)ccc21	.	.	.	52.2	.
CC1CCN(C(=O)C2CCCN(C(=O)c3ccc4c(c3)NC(=O)CS4)C2)CC1 (stereo not drawn)	/	/	/	/	.
CC(C)(C)N1C(=O)Cc2c1nc(N)c1c(N)nc(N3CCCCC3CO)c(C#N)c21 (stereo not drawn)	.	.	36.6	.	/
COc1ccc(C(=O)OCCN(C)C2CN(Cc3cn(Cc4ccccc4Cl)nn3)S(=O)(=O)C2)cc1OC (stereo not drawn)	/	/	/	/	.
CCn1c(=O)n(CC(=O)N2CCCN(Cc3ccccc3)CC2)c(=O)c2ccccc21	/	/	/	/	.
O=S(=O)(Nc1cccc(-c2ccc(N3CCCCCC3)nn2)c1)c1ccc(F)cc1	.	.	.	.	.
Cc1cc(N2CCC(C)CC2)nc2cccc(O)c12	62	.	.	.	.
